Assay results from ChEMBL document CHEMBL1154878, “Discovery of benzhydrylpiperazine derivatives as CB1 receptor inverse agonists via privileged structure-based approach” (Eur J Med Chem, 2010).
Active and inactive are the calls of the source. The calls are words filed in the database; no cut-off is given here.

Experiments:
Cannabinoid receptor 2 = Cannabinoid receptor 2 (Homo sapiens, UniProt P34972); assay: Displacement of [3H]CP-55940 from human recombinant cannabinoid CB2 receptor expressed in CHO cells after 3 hrs by liquid scintillation counting; type: cell-based
Cannabinoid receptor 1 [1] = biological target: T1, Cannabinoid receptor 1 (Homo sapiens, UniProt P21554); assay: biochemical; type: cell-based, CHO
Cannabinoid receptor 1 [2] = biological target: T1, Cannabinoid receptor 1; type: functional, cell-based, CHO
Cannabinoid receptor 1 [3] = biological target: T1, Cannabinoid receptor 1; assay: Inverse agonist activity at human cannabinoid CB1 receptor expressed in CHO cells assessed as inhibition of forskolin-stimulated cAMP accumulation after 60 mins; type: functional, cell-based
Rattus norvegicus [4] = assay: Antiobesity activity in diet-induced obese Sprague-Dawley rat assessed as reduction in food intake at 10 mg/kg, po after 3 hrs; type: functional; parameters: scale not given: the % may be the effect or the level left
Outline: (§1)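 Male DIO Sprague-Dawley rats (HFD from weaning), randomized n = 14/group, individually caged. Single oral dose 10 mg/kg in 0.5% carboxymethyl cellulose (2 mL/kg) 1 h before dark onset. Preweighed pelleted food reweighed at 3 h and overnight (18 h) postdose for cumulative intake vs vehicle.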

[5] = Plasma half life in Sprague-Dawley rat at 10 mg/kg, po; type: ADME, organism-based; parameters: dose 10 mg/kg, route oral
Outline: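 Male Sprague–Dawley rats fasted overnight, single oral dose 10 mg/kg. Blood collected at various time points into lithium heparin, plasma stored at -20 °C, extracted by protein precipitation and quantified by LC/MS/MS; n = 5 rats/group.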

Rattus norvegicus [6] = assay: Antiobesity activity in diet-induced obese Sprague-Dawley rat assessed as reduction in food intake at 10 mg/kg, po after 18 hrs; type: functional; parameters: scale not given: the % may be the effect or the level left; outline: as §1
Rattus norvegicus [7] = assay: Antiobesity activity in diet-induced obese Sprague-Dawley rat assessed as reduction in final body weight gain at 10 mg/kg, po SID after 12 days; type: functional, organism-based; parameters: dose 10 mg/kg
Outline: (§2)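 Male DIO rats (HFD from weaning, 60% kcal fat; used at 12-16 weeks, conditioned to water gavage 5 days), individually caged, n = 11-12/group. Oral gavage 10 mg/kg daily for 12 days, 1 h before dark cycle, in 0.5% carboxymethyl cellulose/water (2 mL/kg) vs vehicle. Food intake and body weight recorded daily; Student's t-test.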

Rattus norvegicus [8] = assay: Antiobesity activity in diet-induced obese Sprague-Dawley rat assessed as body weight progression at 10 mg/kg, po SID up to 12 days; type: functional, organism-based; parameters: dose 10 mg/kg; outline: as §2

Cannabinoid receptor 2, sequence (P34972 whole entry): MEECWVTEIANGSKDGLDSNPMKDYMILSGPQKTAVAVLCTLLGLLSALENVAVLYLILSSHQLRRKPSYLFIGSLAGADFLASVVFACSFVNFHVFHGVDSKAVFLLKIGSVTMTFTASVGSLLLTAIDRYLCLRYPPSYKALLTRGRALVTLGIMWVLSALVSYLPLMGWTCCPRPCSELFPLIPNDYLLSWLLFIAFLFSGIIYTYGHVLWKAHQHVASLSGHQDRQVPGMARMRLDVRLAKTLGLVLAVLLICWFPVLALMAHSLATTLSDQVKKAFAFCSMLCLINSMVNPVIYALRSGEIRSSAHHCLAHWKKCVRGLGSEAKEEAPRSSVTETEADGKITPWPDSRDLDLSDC
T1 sequence (P21554 whole entry): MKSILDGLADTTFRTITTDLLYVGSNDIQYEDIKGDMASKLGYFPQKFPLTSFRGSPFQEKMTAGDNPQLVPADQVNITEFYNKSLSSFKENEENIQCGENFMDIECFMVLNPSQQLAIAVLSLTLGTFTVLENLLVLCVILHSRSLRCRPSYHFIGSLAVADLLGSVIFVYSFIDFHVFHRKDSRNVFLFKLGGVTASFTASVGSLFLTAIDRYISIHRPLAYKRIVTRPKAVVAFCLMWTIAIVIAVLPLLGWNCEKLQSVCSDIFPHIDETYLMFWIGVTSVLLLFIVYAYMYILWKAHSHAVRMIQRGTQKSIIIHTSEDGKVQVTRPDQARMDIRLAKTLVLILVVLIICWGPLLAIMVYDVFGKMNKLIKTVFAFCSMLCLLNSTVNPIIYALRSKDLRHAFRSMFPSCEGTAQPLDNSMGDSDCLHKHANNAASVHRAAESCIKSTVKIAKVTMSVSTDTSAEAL

| Structure (SMILES) | Ki (Cannabinoid receptor 2) | Ki (Cannabinoid receptor 1 [1]) | IC50 (Cannabinoid receptor 1 [2]) | further results |
| --- | --- | --- | --- | --- |
| S=C(NC1CCCCC1)N1CCN(C(c2ccccc2)c2ccccc2)CC1 | 1870 nM | 106 nM | – | – |
| CCCCNC(=O)N1CCN(C(c2ccccc2)c2ccccc2)CC1 | 2830 nM | 239 nM | – | – |
| O=C(NC1CCCCC1)N1CCN(C(c2ccc(Cl)cc2)c2ccc(Cl)cc2Cl)CC1 (centres undefined) | 26 nM | 0.23 nM | 19 nM | – |
| O=C(NC1CCCCC1)N1CCN(C(c2ccc(C(F)(F)F)cc2)c2ccc(Cl)cc2Cl)CC1 (centres undefined) | 274 nM | 1.2 nM | 57 nM | – |
| O=C(NC1CCCCC1)N1CCN(C(c2ccccc2)c2ccc(Cl)cc2Cl)CC1 (centres undefined) | 432 nM | 1.6 nM | 9.2 nM | – |
| Cc1ccc(C(c2ccc(Cl)cc2Cl)N2CCN(C(=O)NC3CCCCC3)CC2)cc1 (centres undefined) | 329 nM | 0.15 nM | 2.7 nM | EC50 (Cannabinoid receptor 1 [3]): 0.87 nM; Activity (Rattus norvegicus [4]): 39%; half-life [5]: 2.4 h; Activity (Rattus norvegicus [6]): 22%; Activity (Rattus norvegicus [7]): Active; Activity (Rattus norvegicus [8]): Active |
| COc1ccc(C(c2ccc(Cl)cc2Cl)N2CCN(C(=O)NC3CCCCC3)CC2)cc1 (centres undefined) | 290 nM | 2.6 nM | 82 nM | – |
| O=C(N1CCOCC1)N1CCN(C(c2ccccc2)c2ccc(Cl)cc2Cl)CC1 (centres undefined) | 618 nM | 111 nM | > 10000 nM | – |
| O=C(NC1CCCCC1)N1CCN(C(c2ccccc2)c2ccc(Cl)c(Cl)c2)CC1 (centres undefined) | 356 nM | 60 nM | 462 nM | – |
| O=C(NC1CCCCC1)N1CCN(C(c2ccccc2)c2cc(Cl)ccc2Cl)CC1 (centres undefined) | 899 nM | 5.9 nM | 43 nM | – |
| O=C(C1CCC1)N1CCN(C(c2ccccc2)c2ccc(Cl)cc2Cl)CC1 (centres undefined) | 2120 nM | 291 nM | > 10000 nM | – |
| O=C(NC1CCCCC1)N1CCN(C(c2ccccc2)c2ccc(Cl)cc2F)CC1 (centres undefined) | 526 nM | 3.1 nM | 124 nM | – |
| O=C(NC1CCCCC1)N1CCN(C(c2ccccc2)c2ccccc2)CC1 | 2410 nM | 52 nM | – | – |
| O=C(NC1CCCCC1)N1CCN(C(c2cccc(Cl)c2)c2ccc(Cl)cc2Cl)CC1 (centres undefined) | 407 nM | 2.3 nM | 161 nM | – |
| O=C(C1CCCC1)N1CCN(C(c2ccccc2)c2ccc(Cl)cc2Cl)CC1 (centres undefined) | 4880 nM | 732 nM | 403 nM | – |
| Cc1ccc(C(c2ccc(Cl)cc2Cl)N2CCN(C(=O)NN3CCCCC3)CC2)cc1 (centres undefined) | 317 nM | 3 nM | 15 nM | – |
| S=C(NC1CCCCC1)N1CCN(C(c2ccccc2)c2ccc(Cl)cc2Cl)CC1 (centres undefined) | 673 nM | 0.2 nM | 18 nM | – |
| O=C(NC1CCCCC1)N1CCN(C(c2ccc(Oc3ccccc3)cc2)c2ccc(Cl)cc2Cl)CC1 (centres undefined) | 52 nM | 1.1 nM | 34 nM | – |
| O=C(NN1CCCCC1)N1CCN(C(c2ccccc2)c2ccc(Cl)cc2Cl)CC1 (centres undefined) | 1040 nM | 1.2 nM | 4.7 nM | – |

Further compounds by falling Ki (Cannabinoid receptor 2), results first:

| Ki (Cannabinoid receptor 2) | Ki (Cannabinoid receptor 1 [1]) | IC50 (Cannabinoid receptor 1 [2]) | Structure (SMILES) | further results |
| --- | --- | --- | --- | --- |
| 3050 nM | 164 nM | – | O=C(C1CCCCC1)N1CCN(C(c2ccccc2)c2ccccc2)CC1 | – |
| 2930 nM | 5.8 nM | 9.3 nM | O=C(C1CCCCC1)N1CCN(C(c2ccccc2)c2ccc(Cl)cc2Cl)CC1 (centres undefined) | – |
| 1300 nM | 8.1 nM | 68 nM | O=C(NC1CCCCC1)N1CCN(C(c2ccccc2)c2ccc(F)cc2Cl)CC1 (centres undefined) | – |
| 987 nM | 56 nM | > 10000 nM | O=C(N1CCCCC1)N1CCN(C(c2ccccc2)c2ccc(Cl)cc2Cl)CC1 (centres undefined) | – |
| 918 nM | – | – | CCCCNC(=O)N1CCN(C(c2ccccc2)c2ccc(Cl)cc2Cl)CC1 (centres undefined) | – |
| 831 nM | 2.2 nM | 55 nM | O=C(NC1CCCCC1)N1CCN(C(c2ccccc2)c2c(Cl)cccc2Cl)CC1 (centres undefined) | – |
| 322 nM | 1.8 nM | 87 nM | O=C(NC1CCCCC1)N1CCN(C(c2ccccc2)c2ccc(Br)cc2F)CC1 (centres undefined) | – |
| 159 nM | 2.5 nM | 8.1 nM | O=C(NC1CCCCC1)N1CCN(C(c2ccc(F)cc2)c2ccc(Cl)cc2Cl)CC1 (centres undefined) | – |
| 25 nM | 5.9 nM | 288 nM | O=C(N1CCN(C(c2ccccc2)c2ccc(Cl)cc2Cl)CC1)C12CC3CC(CC(C3)C1)C2 (centres undefined) | – |
